Laboratory results as given in ChEMBL document CHEMBL4368869, “'Second-generation' 1,2,3-triazole-based inhibitors of Porphyromonas gingivalis adherence to oral streptococci and biofilm formation” (Medchemcomm, 2019).

These compounds were tested on TIGK (assay: Cytotoxicity against human TIGK cells assessed as increase in LDH release at 5 to 60 uM after 18 hrs by LDH release assay).
Format: cell-based
How it was run: (§1)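 Immortalized gingival keratinocytes (TIGK) are seeded at 4000 cells/well, grown 24 h, then exposed 18 h to compound in fresh medium. Supernatant is mixed with LDH substrate for 30 min at room temperature, stopped, and read at OD 490 nm. Kit lysis buffer for 1 h serves as the positive control; medium alone is the negative control. Triplicate samples.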
In the case of `Fc1ccc(Nc2nc(Nc3ccc(F)cc3)nc(-c3cn(-c4cccc(-c5nc(-c6ccccc6)c(-c6ccccc6)o5)c4)nn3)n2)cc1`, the Activity is reported as “Non-Toxic”.
`Fc1ccc(Nc2nc(Nc3ccc(F)cc3)nc(-c3cn(-c4ccccc4-c4nc(-c5ccco5)c(-c5ccco5)o4)nn3)n2)cc1` was tested, and the Activity was “Non-Toxic”.

Each compound was assayed on TIGK (assay: Cytotoxicity against human TIGK cells assessed as reduction in ATP levels after 18 hrs by CellTiterGlo reagent-based assay).
Format: cell-based
How it was run: (§2)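 TIGK cells are seeded at 4000/well and grown 24 h, then exposed 18 h to compound. They are washed three times with PBS and treated with CellTiterGlo substrate, 2 min with shaking plus 10 min static. Total ATP is read by luminescence. Reduction is judged against cells in medium with 0.1% DMSO, p<0.05.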
For `Fc1ccc(Nc2nc(Nc3ccc(F)cc3)nc(-c3cn(-c4cccc(-c5nc(-c6ccccc6)c(-c6ccccc6)o5)c4)nn3)n2)cc1`, the Activity was “Dose-dependent effect”.

The compounds below were run on TIGK (assay: Cytotoxicity against human TIGK cells assessed as reduction in ATP levels at 60 uM after 18 hrs by CellTiterGlo reagent-based assay).
Format: cell-based
How it was run: as §2
`Fc1ccc(Nc2nc(Nc3ccc(F)cc3)nc(-c3cn(-c4cccc(-c5nc(-c6ccccc6)c(-c6ccccc6)o5)c4)nn3)n2)cc1` was tested, and the Activity was “Toxic”.

These compounds were tested on TIGK (assay: Cytotoxicity against human TIGK cells assessed as increase in LDH release at 5 to 20 uM after 18 hrs by LDH release assay).
Format: cell-based
How it was run: as §1
`Fc1ccc(Nc2nc(Nc3ccc(F)cc3)nc(-c3cn(-c4ccc(-c5nc(-c6ccc(F)cc6)c(-c6ccc(F)cc6)o5)cc4)nn3)n2)cc1` was tested, and the Activity was “Non-Toxic”.

Each compound was assayed on TIGK (assay: Cytotoxicity against human TIGK cells assessed as increase in LDH release at 5 to 40 uM after 18 hrs by LDH release assay).
Format: cell-based
How it was run: as §1
With `CCN(CC)c1nc(-c2cn(-c3ccc(-c4nc(-c5ccc(Cl)cc5)c(-c5ccc(Cl)cc5)o4)cc3)nn2)nc(N(CC)CC)n1` the Activity was “Non-Toxic”.

What follows are compounds tested on TIGK (assay: Cytotoxicity against human TIGK cells assessed as reduction in ATP levels at 5 to 60 uM after 18 hrs by CellTiterGlo reagent-based assay).
Format: cell-based
How it was run: as §2
For `Fc1ccc(Nc2nc(Nc3ccc(F)cc3)nc(-c3cn(-c4ccccc4-c4nc(-c5ccco5)c(-c5ccco5)o4)nn3)n2)cc1`, the Activity was “Non-Toxic”.

The compounds below were run on TIGK (assay: Cytotoxicity against human TIGK cells assessed as reduction in ATP levels at 5 to 40 uM after 18 hrs by CellTiterGlo reagent-based assay).
Format: cell-based
How it was run: as §2
With `CCN(CC)c1nc(-c2cn(-c3ccc(-c4nc(-c5ccc(Cl)cc5)c(-c5ccc(Cl)cc5)o4)cc3)nn2)nc(N(CC)CC)n1` the Activity was “Non-Toxic”.

These compounds were tested on Porphyromonas gingivalis (assay: Antibiofilm activity against Porphyromonas gingivalis ATCC 33277 assessed as inhibition of Porphyromonas gingivalis ATCC 33277 adherence to Streptococcus gordonii after 22 hrs by laser scanning confocal microscopic analysis).
Format: functional, organism-based
How it was run: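 S. gordonii DL-1, labelled with hexidium iodide and adjusted to OD600 0.8 in PBS, is grown 24 h at 37 °C with shaking under anaerobic conditions on coverslips. Carboxyfluorescein-labelled P. gingivalis (OD600 0.4) is pre-incubated 30 min with compound (final 0–60 μM, 0.1% DMSO) and added, then incubated anaerobically 22 h. After PFA fixation, confocal imaging reads the green/red fluorescence ratio. IC50 is the concentration halving that ratio. Triplicates, three independent experiments.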
`CCN(CC)c1nc(-c2cn(-c3ccc(-c4nc(-c5ccccc5)c(-c5ccccc5)o4)cc3)nn2)nc(N(CC)CC)n1` was tested, and the IC50 was “Not Active”.
`COc1ccc(-c2nc(-c3ccc(-n4cc(-c5nc(Nc6ccc(F)cc6)nc(Nc6ccc(F)cc6)n5)nn4)cc3)oc2-c2ccc(OC)cc2)cc1` was tested, and the IC50 was “Not Active”.
For `COc1ccccc1-c1cn(-c2ccc([S+]([O-])Cc3nc(-c4ccccc4)c(-c4ccccc4)o3)cc2)nn1` (stereo unspecified), the IC50 was “Not Active”.
With `COc1ccc(-c2nc(-c3ccccc3-n3cc(-c4nc(Nc5ccc(F)cc5)nc(Nc5ccc(F)cc5)n4)nn3)oc2-c2ccc(OC)cc2)cc1` the IC50 was “Not Active”.
For `COc1ccc2cc(-c3cn(-c4ccc([S+]([O-])Cc5nc(-c6ccccc6)c(-c6ccccc6)o5)cc4)nn3)ccc2c1` (stereo unspecified), the IC50 was “Not Active”.
For `Fc1ccccc1Nc1nc(Nc2ccccc2F)nc(-c2cn(-c3ccc(-c4nc(-c5ccc(Cl)cc5)c(-c5ccc(Cl)cc5)o4)cc3)nn2)n1`, the IC50 was “Not Active”.
With `[O-][S+](Cc1nc(-c2ccccc2)c(-c2ccccc2)o1)c1ccc(-n2cc(-c3ccccc3C(F)(F)F)nn2)cc1` (stereo unspecified) the IC50 was “Not Active”.
In the case of `Fc1ccccc1Nc1nc(Nc2ccccc2F)nc(-c2cn(-c3cccc(-c4nc(-c5ccco5)c(-c5ccco5)o4)c3)nn2)n1`, the IC50 is reported as “Not Active”.
`CCN(CC)c1nc(-c2cn(-c3cccc(-c4nc(-c5ccc(F)cc5)c(-c5ccc(F)cc5)o4)c3)nn2)nc(N(CC)CC)n1` was tested, and the IC50 was “Not Active”.
`CCN(CC)c1nc(-c2cn(-c3cccc(-c4nc(-c5ccco5)c(-c5ccco5)o4)c3)nn2)nc(N(CC)CC)n1` was tested, and the IC50 was “Not Active”.
`COc1ccc(-c2nc(-c3cccc(-n4cc(-c5nc(Nc6ccc(F)cc6)nc(Nc6ccc(F)cc6)n5)nn4)c3)oc2-c2ccc(OC)cc2)cc1` was tested, and the IC50 was “Not Active”.
With `Fc1ccc(Nc2nc(Nc3ccc(F)cc3)nc(-c3cn(-c4ccc(-c5nc(-c6ccccc6)c(-c6ccccc6)o5)cc4)nn3)n2)cc1` the IC50 was “Not Active”.
`[O-][S+](Cc1nc(-c2ccccc2)c(-c2ccccc2)o1)c1ccc(-n2cc(-c3ccc(F)cc3)nn2)cc1` (stereo unspecified) was tested, and the IC50 was “Not Active”.
`COc1ccc2cc(-c3cn(-c4ccc(S(=O)(=O)Cc5nc(-c6ccccc6)c(-c6ccccc6)o5)cc4)nn3)ccc2c1` was tested, and the IC50 was “Not Active”.
`CCN(CC)c1nc(-c2cn(-c3ccc(-c4nc(-c5ccco5)c(-c5ccco5)o4)cc3)nn2)nc(N(CC)CC)n1` was tested, and the IC50 was “Not Active”.
For `O=S(=O)(Cc1nc(-c2ccccc2)c(-c2ccccc2)o1)c1ccc(-n2cc(-c3cccnc3)nn2)cc1`, the IC50 was “Not Active”.
For `Fc1ccc(Nc2nc(Nc3ccc(F)cc3)nc(-c3cn(-c4cccc(-c5nc(-c6ccc(F)cc6)c(-c6ccc(F)cc6)o5)c4)nn3)n2)cc1`, the IC50 was “Not Active”.
With `CCCCCc1ccc(-c2cn(-c3ccc([S+]([O-])Cc4nc(-c5ccccc5)c(-c5ccccc5)o4)cc3)nn2)cc1` (stereo unspecified) the IC50 was “Not Active”.
With `Fc1ccccc1Nc1nc(Nc2ccccc2F)nc(-c2cn(-c3ccc(-c4nc(-c5ccco5)c(-c5ccco5)o4)cc3)nn2)n1` the IC50 was “Not Active”.
For `Fc1ccccc1Nc1nc(Nc2ccccc2F)nc(-c2cn(-c3ccc(-c4nc(-c5ccccc5)c(-c5ccccc5)o4)cc3)nn2)n1`, the IC50 was “Not Active”.
With `CCN(CC)c1nc(-c2cn(-c3cccc(-c4nc(-c5ccc(OC)cc5)c(-c5ccc(OC)cc5)o4)c3)nn2)nc(N(CC)CC)n1` the IC50 was “Not Active”.
For `Fc1ccc(Nc2nc(Nc3ccc(F)cc3)nc(-c3cn(-c4ccccc4-c4nc(-c5ccccc5)c(-c5ccccc5)o4)nn3)n2)cc1`, the IC50 was “Not Active”.
In the case of `COc1ccc(-c2nc(-c3cccc(-n4cc(-c5nc(Nc6ccccc6F)nc(Nc6ccccc6F)n5)nn4)c3)oc2-c2ccc(OC)cc2)cc1`, the IC50 is reported as “Not Active”.
In the case of `[O-][S+](Cc1nc(-c2ccccc2)c(-c2ccccc2)o1)c1ccc(-n2cc(-c3ccc(Oc4ccccc4)cc3)nn2)cc1` (stereo unspecified), the IC50 is reported as “Not Active”.
With `[O-][S+](Cc1nc(-c2ccccc2)c(-c2ccccc2)o1)c1ccc(-n2cc(-c3cccnc3)nn2)cc1` (stereo unspecified) the IC50 was “Not Active”.
`O=S(=O)(Cc1nc(-c2ccccc2)c(-c2ccccc2)o1)c1ccc(-n2cc(-c3ccccc3C(F)(F)F)nn2)cc1` was tested, and the IC50 was “Not Active”.
In the case of `[O-][S+](Cc1nc(-c2ccccc2)c(-c2ccccc2)o1)c1ccc(-n2cc(-c3cc(C(F)(F)F)cc(C(F)(F)F)c3)nn2)cc1` (stereo unspecified), the IC50 is reported as “Not Active”.

These compounds were tested on TIGK (assay: Cytotoxicity against human TIGK cells assessed as reduction in ATP levels at 5 to 20 uM after 18 hrs by CellTiterGlo reagent-based assay).
Format: cell-based
How it was run: as §2
With `Fc1ccc(Nc2nc(Nc3ccc(F)cc3)nc(-c3cn(-c4ccc(-c5nc(-c6ccc(F)cc6)c(-c6ccc(F)cc6)o5)cc4)nn3)n2)cc1` the Activity was “Non-Toxic”.
